Results reported in ChEMBL document CHEMBL1799964, “Synthesis of novel vitamin K2 analogues with modification at the ω-terminal position and their biological evaluation as potent steroid and xenobiotic receptor (SXR) agonists” (J Med Chem, 2011).

Key:
[1] = target: T1, Nuclear receptor subfamily 1 group I member 2 (Homo sapiens, UniProt O75469); assay: Agonist activity at human SXR transfected in human HepG2 cells coexpressing GAL4 assessed as activation of receptor-mediated CYP3A4 gene transcription at 1 X 10^-6 M after 48 hrs by luciferase reporter gene assay; settings: hepg2, 48 h, 1 µM
T1 sequence (O75469 whole entry): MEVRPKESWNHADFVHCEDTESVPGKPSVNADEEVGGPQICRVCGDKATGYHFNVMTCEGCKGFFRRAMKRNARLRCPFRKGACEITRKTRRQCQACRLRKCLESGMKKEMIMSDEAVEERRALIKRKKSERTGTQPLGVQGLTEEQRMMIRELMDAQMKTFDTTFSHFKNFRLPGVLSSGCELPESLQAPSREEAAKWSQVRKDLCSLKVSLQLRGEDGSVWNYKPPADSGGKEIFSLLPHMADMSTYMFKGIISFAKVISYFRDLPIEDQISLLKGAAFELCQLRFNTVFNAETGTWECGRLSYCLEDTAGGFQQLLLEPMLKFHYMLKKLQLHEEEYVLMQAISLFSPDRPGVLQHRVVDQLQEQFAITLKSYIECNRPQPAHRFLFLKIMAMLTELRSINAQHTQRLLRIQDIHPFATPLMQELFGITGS

[2] = target: T1, Nuclear receptor subfamily 1 group I member 2; assay: Binding affinity to human SXR transfected in human HepG2 cells coexpressing GAL4 assessed as transcriptional activation at 5 X 10^-6 M after 48 hrs by luciferase reporter gene assay; type: cell-based; settings: hepg2, 48 h, 5 µM
Summary of the method: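 HepG2 cells (2 x 10⁵/well) transfected by Lipofectamine with pM-SXR (0.1 μg), pGVP2-GAL2 luciferase reporter (1.0 μg) and pRL-CMV (0.05 μg). Mean ± SD of three independent experiments; Student's t test.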

Homo sapiens = assay: Drug level in osteoporotic patient at 45 […] administered daily; type: ADME, organism-based; settings: in vivo, read-out: Drug uptake

| SMILES | Activity [1] | Activity [2] | concentration (Homo sapiens) [nM] |
| --- | --- | --- | --- |
| CC1=C(C/C=C(\C)CC/C=C(\C)Cc2ccccc2)C(=O)c2ccccc2C1=O | Active | Active | – |
| CC1=C(C/C=C(\C)CC/C=C(\C)CC/C=C(\C)Cc2ccccc2)C(=O)c2ccccc2C1=O | Active | Active | – |
| CC(C)=CCC1=C(C)C(=O)c2ccccc2C1=O | Active | Active | – |
| CC1=C(C/C=C(\C)CC/C=C(\C)CO)C(=O)c2ccccc2C1=O | Active | Not Active | – |
| CC1=C(C/C=C(\C)CC/C=C(\C)CC/C=C(\C)CC/C=C(\C)CO)C(=O)c2ccccc2C1=O | Active | Not Active | – |
| CC(C)=CCC/C(C)=C/CC/C(C)=C/CC1=C(C)C(=O)c2ccccc2C1=O | Active | Active | – |
| CC1=C(C/C=C(\C)CC/C=C(\C)CC/C=C(\C)CO)C(=O)c2ccccc2C1=O | Active | Not Active | – |
| CC(C)=CCC/C(C)=C/CC1=C(C)C(=O)c2ccccc2C1=O [MENAQUINONE-2] | – | Active | – |
| CC(C)=CCC/C(C)=C/CC/C(C)=C/CC/C(C)=C/CC1=C(C)C(=O)c2ccccc2C1=O [MENATETRENONE] | Active | Active | 1000 |
| CO[C@H]1/C=C/O[C@@]2(C)Oc3c(C)c(O)c4c(O)c(c(/C=N/N5CCN(C)CC5)c(O)c4c3C2=O)NC(=O)/C(C)=C\C=C\[C@H](C)[C@H](O)[C@@H](C)[C@@H](O)[C@@H](C)[C@H](OC(C)=O)[C@@H]1C [RIFAMPIN] | – | Active | – |
